Results as given in paper PMC3694426 (Clinical cancer research : an official journal of the …, 2013).
Entries after “also recorded” stand apart in the source; their conditions may differ. Marks after values point to notes of the source that are not given here.

What was measured:
[1] = phase I dose escalation: DLTs, MTD and treatment-emergent adverse events; format: in vivo, human
[2] = system: basal cell carcinoma (BCC); experiment: antitumor activity in patients with BCC; format: in vivo, human
Outline: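 Oral test compound, once daily in 28-day cycles, given as an outpatient, preceded by a single dose 7 days before cycle 1. BCC patients were dosed at 130 or 160 mg. Evaluable meant more than one dose plus a post-baseline clinical or RECIST 1.0 assessment. Treatment continued until progression, unacceptable adverse events or withdrawal.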

SCLC tumors = conditions: cited from earlier work
[3] = plasma pharmacokinetics in patients; format: in vivo, human; conditions: for CL/F: day 22 of cycle 1, plasma, arithmetic mean (CV%); for half-life: in vivo
[4] = system: B837Tx medulloblastoma allograft; conditions: oral administration; cited from earlier work
Gli-1 mRNA = experiment: pharmacodynamics: Gli-1 expression in skin and tumor biopsies; format: in vivo, human
Outline: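 Normal skin was biopsied before treatment and 3 weeks into cycle 1 of once-daily oral dosing. RNA was extracted and Gli-1 mRNA measured by RT-PCR. In the biopsy cohort, accessible tumours were sampled at the same time points (baseline cycle 1 day −7; cycle 1 day 22). Gli-1 IHC scored stromal versus epithelial nuclear staining.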

[5] = 28 evaluable vismodegib-naïve BCC patients

CC1=C2C[C@H]3[C@@H](CC[C@@H]4C[C@H](NS(C)(=O)=O)CC[C@@]43C)[C@@H]2CC[C@@]2(C1)O[C@@H]1C[C@H](C)CN[C@H]1[C@H]2C [IPI-926]
Fatigue, treatment-emergent adverse event ([1]; <130 mg (n = 5), Grade 1–2): 2 (40) n (%) | Hemoglobin (lab), treatment-emergent adverse event ([1]; <130 mg (n = 5), Grade 1–2): 3 (60) n (%) | Muscle spasms, treatment-emergent adverse event ([1]; <130 mg (n = 5), Grade 1–2): 2 (40) n (%) | Nausea, treatment-emergent adverse event ([1]; <130 mg (n = 5), Grade 1–2): 1 (20) n (%) | Thrombocytopenia (lab), treatment-emergent adverse event ([1]; <130 mg (n = 5), Grade 1–2): 0 (0) n (%) | Vomiting, treatment-emergent adverse event ([1]; <130 mg (n = 5), Grade 1–2): 0 (0) n (%) | ALT elevation (lab), treatment-emergent adverse event ([1]; <130 mg (n = 5), Grade ≥3): 0 (0) n (%) | AST elevation (lab), treatment-emergent adverse event ([1]; <130 mg (n = 5), Grade ≥3): 0 (0) n (%) | Alopecia, treatment-emergent adverse event ([1]; <130 mg (n = 5), Grade ≥3): 0 (0) n (%) | Decreased appetite, treatment-emergent adverse event ([1]; <130 mg (n = 5), Grade ≥3): 0 (0) n (%) | Diarrhea, treatment-emergent adverse event ([1]; <130 mg (n = 5), Grade ≥3): 0 (0) n (%) | Dysgeusia, treatment-emergent adverse event ([1]; <130 mg (n = 5), Grade ≥3): 0 (0) n (%) | Fatigue, treatment-emergent adverse event ([1]; <130 mg (n = 5), Grade ≥3): 0 (0) n (%) | Hemoglobin (lab), treatment-emergent adverse event ([1]; <130 mg (n = 5), Grade ≥3): 0 (0) n (%) | Muscle spasms, treatment-emergent adverse event ([1]; <130 mg (n = 5), Grade ≥3): 0 (0) n (%) | Nausea, treatment-emergent adverse event ([1]; <130 mg (n = 5), Grade ≥3): 0 (0) n (%) | Thrombocytopenia (lab), treatment-emergent adverse event ([1]; <130 mg (n = 5), Grade ≥3): 0 (0) n (%) | Vomiting, treatment-emergent adverse event ([1]; <130 mg (n = 5), Grade ≥3): 0 (0) n (%) | ALT elevation (lab), treatment-emergent adverse event ([1]; >160 mg (n = 15), Grade 1–2): 11 (73) n (%) | AST elevation (lab), treatment-emergent adverse event ([1]; >160 mg (n = 15), Grade 1–2): 12 (80) n (%) | Alopecia, treatment-emergent adverse event ([1]; >160 mg (n = 15), Grade 1–2): 2 (13) n (%) | Decreased appetite, treatment-emergent adverse event ([1]; >160 mg (n = 15), Grade 1–2): 4 (27) n (%) | Diarrhea, treatment-emergent adverse event ([1]; >160 mg (n = 15), Grade 1–2): 2 (13) n (%) | Dysgeusia, treatment-emergent adverse event ([1]; >160 mg (n = 15), Grade 1–2): 1 (7) n (%) | Fatigue, treatment-emergent adverse event ([1]; >160 mg (n = 15), Grade 1–2): 6 (40) n (%) | Hemoglobin (lab), treatment-emergent adverse event ([1]; >160 mg (n = 15), Grade 1–2): 12 (80) n (%) | Muscle spasms, treatment-emergent adverse event ([1]; >160 mg (n = 15), Grade 1–2): 4 (27) n (%) | Nausea, treatment-emergent adverse event ([1]; >160 mg (n = 15), Grade 1–2): 7 (47) n (%) | Thrombocytopenia (lab), treatment-emergent adverse event ([1]; >160 mg (n = 15), Grade 1–2): 1 (7) n (%) | Vomiting, treatment-emergent adverse event ([1]; >160 mg (n = 15), Grade 1–2): 5 (33) n (%) | ALT elevation (lab), treatment-emergent adverse event ([1]; >160 mg (n = 15), Grade ≥3): 4 (27) n (%) | AST elevation (lab), treatment-emergent adverse event ([1]; >160 mg (n = 15), Grade ≥3): 3 (20) n (%) | Alopecia, treatment-emergent adverse event ([1]; >160 mg (n = 15), Grade ≥3): 0 (0) n (%) | Decreased appetite, treatment-emergent adverse event ([1]; >160 mg (n = 15), Grade ≥3): 1 (7) n (%) | Diarrhea, treatment-emergent adverse event ([1]; >160 mg (n = 15), Grade ≥3): 0 (0) n (%) | Dysgeusia, treatment-emergent adverse event ([1]; >160 mg (n = 15), Grade ≥3): 0 (0) n (%) | Fatigue, treatment-emergent adverse event ([1]; >160 mg (n = 15), Grade ≥3): 2 (13) n (%) | Hemoglobin (lab), treatment-emergent adverse event ([1]; >160 mg (n = 15), Grade ≥3): 1 (7) n (%) | Muscle spasms, treatment-emergent adverse event ([1]; >160 mg (n = 15), Grade ≥3): 0 (0) n (%) | Nausea, treatment-emergent adverse event ([1]; >160 mg (n = 15), Grade ≥3): 0 (0) n (%) | Thrombocytopenia (lab), treatment-emergent adverse event ([1]; >160 mg (n = 15), Grade ≥3): 0 (0) n (%) | Vomiting, treatment-emergent adverse event ([1]; >160 mg (n = 15), Grade ≥3): 0 (0) n (%) | recommended phase II / single-agent dose ([1]; QD, 28-day cycles): 160 mg | dose levels well tolerated ([1]; administered QD): up to 160 mg | hematologic toxicity ([1]; all dose levels): not associated with hematologic toxicity; also recorded: No significant hematologic toxicities | patients reporting alopecia ([1]; at the MTD): 22% | patients reporting muscle spasms ([1]; at the MTD): 33% | complete response (CR) [2, 5]: 2 patients | partial response (PR) [2, 5]: 6 patients | patients with objective response [2, 5]: Eight | patients showing a response ([2]; HhP inhibitor-naïve evaluable BCC patients, doses ≥130 mg): 8 of 28 | difference in efficacy between the 130- and 160-mg dose levels ([2]; full BCC cohort (N = 39)): no apparent difference in efficacy | objective responses ([2]; nine BCC patients previously treated with vismodegib): no objective responses | regrowth of SCLC tumors following chemotherapy (SCLC tumors): delays regrowth | CL/F ([3]; 20 mg QD oral (n = 1)): 111 (NC) L/h | CL/F ([3]; 30 mg QD oral (n = 1)): 59.0 (NC) L/h | CL/F ([3]; 40 mg QD oral (n = 1)): 50.0 (NC) L/h | CL/F ([3]; 60 mg QD oral (n = 1)): 28.6 (NC) L/h | CL/F ([3]; 130 mg QD oral, n = 4): 23.0 (36.0) ^b L/h | CL/F ([3]; 160 mg QD oral (n = 4)): 21.2 (38.5) L/h | CL/F ([3]; 180 mg QD oral (n = 1)): 14.0 (NC) L/h | CL/F ([3]; 200 mg QD oral (n = 1)): 13.3 (NC) L/h | CL/F ([3]; 210 mg QD oral (n = 5)): 20.6 (35.5) L/h | mean oral clearance (CL/F) ([3]; 130-mg dose level, expanded phases): 27.4 L/h | mean oral clearance (CL/F) ([3]; 160-mg dose level, expanded phases): 20.1 L/h | half-life ([3]; human, po): 20 to 40 h | half-life ([3]; human, po, 130 mg): 19.3 h | half-life ([3]; human, po, 160 mg): 17.3 h | half-life ([3]; human, po, 180 mg): 16.1 h | half-life ([3]; human, po, 200 mg): 12.7 h | Tmax ([3]; human, plasma, po, Tmax (slow absorption), overall summary, patients): 2 to 8 h | dose dependence of mean AUC0–24 and Cmax ([3]; single and multiple doses of 130 to 160 mg, expanded phases): dose-proportional manner | inhibition of HhP activity (downregulation of Gli1 mRNA) [4]: dose-dependent inhibition of HhP activity | survival of mice bearing orthotopically implanted tumors [4]: significant prolongation of survival | patients with a decrease in Gli-1 transcript level in normal skin biopsies (Gli-1 mRNA; 48 of 65 patients, after 21 days of treatment): 74% | Gli-1 transcript reduction in stroma (LCM quantitative RT-PCR) (Gli-1 mRNA; rectal adenocarcinoma patient biopsy, cycle 1, day 22 vs baseline): about 7 fold | Gli-1 stromal staining (IHC) (Gli-1 mRNA; rectal adenocarcinoma posttreatment biopsy, cycle 1, day 22): reduced Gli-1 stromal staining
